Data set [1] deals with influenza A/PR/8/34 (H1N1) virus. Format: cell-based.
Data set [2] can be described thus: Cytotoxicity assay. The data set is classed as cell-based. The conditions noted are these: dog, MDCK cells. Put shortly: (§1)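 MDCK cells seeded at 3×10^4/well in 10% FBS and grown 24 h at 37 °C to semi-confluency. Exposed 48 h to twofold dilutions of test compound (2.5 to 0.001 mg/ml), 4 wells per dilution. MTT for 2–3 h at 37 °C in the dark, formazan dissolved in DMSO, OD read at 540 nm, viability taken as % of untreated control. CC50 read from dose-response curves.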

A short description of data set [3]: Critical micelle concentration. The data set is classed as physicochemical.
Data set [4] has as its system MDCK cells. As to the kind of experiment: Cytotoxicity assay. The data set is classed as cell-based. As to conditions: 48 h, MTT; for NCTC (EC50): NCTC was selected as EC50 (HA test). A digest of the protocol: as §1
The subject of data set [5] is H1N1-induced apoptosis in MDCK cells. Format: cell-based.
In data set [6] the test system is MDCK cells. Format: cell-based.
For data set [7], the target named is virus surface HA glycoprotein (Influenza A virus, UniProt P03452). As to the kind of experiment: Hemagglutination inhibition assay. The conditions noted are these: twofold dilutions from CC50, 4 HA unit of virus, 1% cRBC. Format: biochemical.

These results are taken from PMC10088587 (Archives of Microbiology, 2023).

The CC50 is the concentration giving 50% cytotoxicity. Low readings indicate greater toxicity to the cells, high ones lower toxicity to the cells. Broadly, the EC50 is the concentration needed to bring the measured effect to its halfway point. Lower therefore signals a more potent agent.

≈ marks a conversion by molar mass, not a printed value. Structures can show the parent of a compound that is named as a salt.

Sequence of virus surface HA glycoprotein (P03452 18-342 limits assumed): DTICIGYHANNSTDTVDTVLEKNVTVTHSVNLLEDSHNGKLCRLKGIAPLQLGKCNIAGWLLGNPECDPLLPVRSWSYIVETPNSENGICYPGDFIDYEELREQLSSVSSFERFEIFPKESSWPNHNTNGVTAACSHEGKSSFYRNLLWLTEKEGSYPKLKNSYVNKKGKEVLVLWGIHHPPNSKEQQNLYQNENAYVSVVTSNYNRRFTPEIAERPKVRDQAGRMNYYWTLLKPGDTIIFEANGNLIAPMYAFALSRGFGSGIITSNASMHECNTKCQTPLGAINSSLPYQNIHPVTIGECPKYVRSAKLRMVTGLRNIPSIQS
Sequence of virus surface HA glycoprotein (P03452 344-565 limits assumed): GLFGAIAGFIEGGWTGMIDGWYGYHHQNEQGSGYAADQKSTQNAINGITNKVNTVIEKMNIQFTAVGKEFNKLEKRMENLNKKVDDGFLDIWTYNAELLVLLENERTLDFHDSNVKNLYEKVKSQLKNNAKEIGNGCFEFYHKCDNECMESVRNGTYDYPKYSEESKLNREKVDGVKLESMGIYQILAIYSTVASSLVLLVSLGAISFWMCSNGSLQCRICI

For the molecule `NC12CC3CC(CC(C3)C1)C2` [Ama, amantadine hydrochloride, reference compound], the “Log HA decrement (mean ± SD), Co-pen” value in data set [1] came to 7 logs. In data set [2], this molecule registered a CC50 at 48 h of 197 ± 1.5 µg/mL and an EC50 at 48 h of 98.5 µg/mL.
As to `CCCCCCCCCCCCCCCC[N+](C)(C)CCCCCC[N+](C)(C)CCCCCCCCCCCCCCCC.[Br-].[Br-]` [GSA, Hexamethylene-1,6-bis(N,N-dimethyl-N-hexadecylammonium bromide)], in data set [1], the “Log HA decrement (mean ± SD), Co-pen” value amounted to 6.5 logs. The “CMC (critical micelle concentration)” value in data set [3] is 0.034. In data set [4], the half-maximal cytotoxic concentration (CC50) is 7.7 ± 0.0 µg/mL and the “NCTC (EC50)” value was determined as 2.6 ± 1.7 µg/mL. Also, in data set [5], the “Apoptosis evaluation (%), Q4 healthy cells” value turned out to be 54.85%.
Regarding `CCCCCCCCCCCC[N+](C)(C)CCCNCCC[N+](C)(C)CCCCCCCCCCCC.[Br-].[Br-]` [GSB, 4-aza-1,7-heptane-bis(N,N-dimethyl-N-dodecylammonium bromide)], the “CMC (critical micelle concentration)” value in data set [3] turned out to be 1.047. Further, in data set [4], the CC50 was found to be 1.9 ± 0.1 µg/mL and the “NCTC (EC50)” value is 0.7 ± 0.3 µg/mL. For the same molecule, the “Apoptosis evaluation (%), Q2 late apoptosis” value in data set [5] was 49.50%.
Take `CCCCCCCCCCCC[N+](C)(C)CCCCCCCCCC[N+](C)(C)CCCCCCCCCCCC.[Br-].[Br-]` [GSC, Decamethylene-1,10-bis(N,N-dimethyl-N-dodecylammonium bromide)]: in data set [1], the “Log HA decrement (mean ± SD), Co-pen” value is reported as 6.5 logs and the “Log HA decrement (mean ± SD), Pre-pen” value is listed as 4.5 logs. The “CMC (critical micelle concentration)” value in data set [3] is recorded as 0.63. In data set [6], the “Apoptosis evaluation (%), Q4 healthy cells” value is listed as 37.500 ± 9.900%. Further, in data set [4], the CC50 turned out to be 4.0 ± 0.0 µg/mL and the “NCTC (EC50)” value was 1.2 ± 0.6 µg/mL. For the same molecule, the “Apoptosis evaluation (%), Q4 healthy cells” value in data set [5] worked out at 37.50%.
Regarding `CCCCCCCCCCCC[N+](C)(C)CCOCC[N+](C)(C)CCCCCCCCCCCC.[Br-].[Br-]` [GSD, 3-oxa-1,5-pentane-bis(N,N-dimethyl-N-dodecylammonium bromide)], the “Log HA decrement (mean ± SD), Post-pen” value in data set [1] was found to be 5.5 logs. The “CMC (critical micelle concentration)” value in data set [3] worked out at 1.047. Besides, in data set [4], the CC50 was found to be 4.9 ± 0.1 µg/mL and the “NCTC (EC50)” value is 1.7 ± 0.6 µg/mL. Moreover, the “Apoptosis evaluation (%), Q2 late apoptosis” value in data set [5] came to 46.70%.
Consider `CCCCCCCCCCCC[N+](C)(C)CCCCCC[N+](C)(C)CCCCCCCCCCCC.[Br-].[Br-]` [GSE, Hexamethylene-1,6-bis (N,N-dimethyl-N-dodecylammonium bromide)], for which, in data set [3], the “CMC (critical micelle concentration)” value is recorded as 0.98. Besides, in data set [4], the CC50 was 3.4 ± 0.0 µg/mL and the “NCTC (EC50)” value is 0.9 ± 0.5 µg/mL. The “Apoptosis evaluation (%), Q3 early apoptosis” value in data set [5] is given as 54.10%.
Consider `CCCCCCCCCCCCCCCC[N+](C)(C)CCCCCCCCCC[N+](C)(C)CCCCCCCCCCCCCCCC.[Br-].[Br-]` [GSF, Decamethylene-1,10-bis(N,N-dimethyl-N-hexadecylammonium bromide)], for which the “CMC (critical micelle concentration)” value in data set [3] is 0.032. Moreover, the “Apoptosis evaluation (%), Q4 healthy cells” value in data set [6] was 82.950 ± 8.132%. Also, in data set [4], the CC50 stood at 8.8 ± 0.0 µg/mL and the “NCTC (EC50)” value came out at 1.7 ± 0.5 µg/mL. Moreover, the “Apoptosis evaluation (%), Q4 healthy cells” value in data set [5] came to 70.50%.
`CCCCCCCCCCCCCCCC[N+](C)(C)CCCCCCCCCCCC[N+](C)(C)CCCCCCCCCCCCCCCC.[Br-].[Br-]` [GSG, Dodecamethylene-1,12-bis(N,N-dimethyl-N-hexadecylammonium bromide)]: the “CMC (critical micelle concentration)” value in data set [3] is recorded as 0.022. Moreover, in data set [4], the CC50 came out at 11.9 ± 0.0 µg/mL and the “NCTC (EC50)” value came to 1.7 ± 1.3 µg/mL. For the same molecule, the “Apoptosis evaluation (%), Q4 healthy cells” value in data set [5] turned out to be 70.10%.
The like results for `CCCCCCCCCCCCCCCC[N+](C)(C)Cc1ccc(C[N+](C)(C)CCCCCCCCCCCCCCCC)cc1.[Br-].[Br-]` [GSH, 1,4-phenylene-bis(methylene)bis (N,N-dimethyl-N-hexadecylammonium bromide)] were, in that order, 0.48, 522.2 ± 0.0 µg/mL, 36.7 ± 28.6 µg/mL and 68.05%.
With `CCCCCCCCCCCCCCCCCC[N+](C)(C)CCCCCCCCCC[N+](C)(C)CCCCCCCCCCCCCCCCCC.[Br-].[Br-]` [GSI, Decamethylene-1,10-bis(N,N-dimethyl-N-octadecylammonium bromide)], the “CMC (critical micelle concentration)” value in data set [3] came to 0.0213. For the same molecule, the “Apoptosis evaluation (%), Q4 healthy cells” value in data set [6] stood at 84.850 ± 1.202%; in data set [5], 77.90%. This molecule also had a CC50 in data set [4] of 16.4 ± 0.0 µg/mL. Also, the “NCTC (EC50)” value in data set [4] stood at 2.6 ± 1.5 µg/mL.
Take `CCCCCCCCCCCCCCCCCC[N+](C)(C)CCCCCCCCCCCC[N+](C)(C)CCCCCCCCCCCCCCCCCC.[Br-].[Br-]` [GSJ, Dodecamethylene-1, 12-bis (N, N-dimethyl-N-octadecylammonium bromide)]: in data set [3], the “CMC (critical micelle concentration)” value is 0.0331. Further, in data set [4], the CC50 turned out to be 48.6 ± 0.0 µg/mL and the “NCTC (EC50)” value worked out at 0.6 ± 0.2 µg/mL. In data set [5], the “Apoptosis evaluation (%), Q4 healthy cells” value turned out to be 68.75%.
Regarding `CCCCCCCCCCCCCCCCCC[N+](C)(C)Cc1ccc(C[N+](C)(C)CCCCCCCCCCCCCCCCCC)cc1.[Br-].[Br-]` [GSK, 1,4-phenylene-bis(methylene) bis (N,N-dimethyl-N-octadecylammonium bromide)], the “CMC (critical micelle concentration)” value in data set [3] was 0.29. For the same molecule, in data set [4], the CC50 amounted to 1229.2 ± 0.0 µg/mL and the “NCTC (EC50)” value stood at 307.3 ± 0.0 µg/mL.
On to `CCC(CC)O[C@@H]1C=C(C(=O)O)C[C@H](N)[C@H]1NC(C)=O` [Ose, oseltamivir carboxylate, reference compound], for which, in data set [7], the “Dilution to give HI +” value was 1st. Besides, in data set [1], the “Log HA decrement (mean ± SD), Co-pen” value is 8 logs; the “Log HA decrement (mean ± SD), Post-pen” value amounted to 8 logs; the “Log HA decrement (mean ± SD), Pre-pen” value was determined as 8 logs. Besides, in data set [4], the CC50 turned out to be 788.5 ± 6.0 µg/mL (≈ 2770 µM) and the “NCTC (EC50)” value came to 394.2 ± 0.0 µg/mL.
